Experimental data published in ChEMBL document CHEMBL1135657, “Novel dual inhibitors of AChE and MAO derived from hydroxy aminoindan and phenethylamine as potential treatment for Alzheimer's disease” (J Med Chem, 2002).

Assays:
Acetylcholinesterase [1] = molecular target: T1, Acetylcholinesterase (Homo sapiens, UniProt P22303); test: In vitro inhibitory concentration against purified Acetylcholinesterase of human erythrocytes
Acetylcholinesterase [2] = molecular target: T1, Acetylcholinesterase; test: In vitro inhibitory concentration against purified Acetylcholinesterase of human erythrocytes; value ranges from 224-1012
Butyrylcholinesterase [3] = molecular target: T2, Butyrylcholinesterase (Equus caballus, UniProt Q9N1N9); test: In vitro inhibitory concentration against Butyrylcholinesterase of horse serum; value ranges from 0.25-0.40
T2 sequence (Q9N1N9 whole entry): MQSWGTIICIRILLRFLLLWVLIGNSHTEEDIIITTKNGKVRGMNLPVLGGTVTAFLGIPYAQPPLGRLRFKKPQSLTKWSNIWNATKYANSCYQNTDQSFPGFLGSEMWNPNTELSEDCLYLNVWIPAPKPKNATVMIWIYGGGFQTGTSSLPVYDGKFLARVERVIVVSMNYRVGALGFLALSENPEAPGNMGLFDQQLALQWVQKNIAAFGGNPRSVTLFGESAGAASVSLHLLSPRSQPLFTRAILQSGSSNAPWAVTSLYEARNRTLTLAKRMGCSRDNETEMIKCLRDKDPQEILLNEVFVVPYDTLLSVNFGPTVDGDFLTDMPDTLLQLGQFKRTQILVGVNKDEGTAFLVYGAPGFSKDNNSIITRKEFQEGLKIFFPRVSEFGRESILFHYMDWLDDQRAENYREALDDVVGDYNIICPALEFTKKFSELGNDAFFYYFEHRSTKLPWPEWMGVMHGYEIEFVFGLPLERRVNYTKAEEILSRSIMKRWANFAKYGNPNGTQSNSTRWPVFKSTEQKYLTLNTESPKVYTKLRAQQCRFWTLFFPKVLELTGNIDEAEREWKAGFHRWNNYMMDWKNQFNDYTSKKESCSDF
Summary of the method: (§1)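 Ellman assay followed, with 200 µM butyrylthiocholine as substrate. Runs were in triplicate with four-point dose-response curves. IC50 and fiducial limits came from log concentration versus % inhibition.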

[4] = molecular target: T3, Amine oxidase [flavin-containing] A (Rattus norvegicus, UniProt P21396); test: In vitro inhibitory concentration against Monoamine oxidase A of rat brain homogenates; value ranges from 190-310; assay type: tissue-based
T3 sequence (P21396 whole entry): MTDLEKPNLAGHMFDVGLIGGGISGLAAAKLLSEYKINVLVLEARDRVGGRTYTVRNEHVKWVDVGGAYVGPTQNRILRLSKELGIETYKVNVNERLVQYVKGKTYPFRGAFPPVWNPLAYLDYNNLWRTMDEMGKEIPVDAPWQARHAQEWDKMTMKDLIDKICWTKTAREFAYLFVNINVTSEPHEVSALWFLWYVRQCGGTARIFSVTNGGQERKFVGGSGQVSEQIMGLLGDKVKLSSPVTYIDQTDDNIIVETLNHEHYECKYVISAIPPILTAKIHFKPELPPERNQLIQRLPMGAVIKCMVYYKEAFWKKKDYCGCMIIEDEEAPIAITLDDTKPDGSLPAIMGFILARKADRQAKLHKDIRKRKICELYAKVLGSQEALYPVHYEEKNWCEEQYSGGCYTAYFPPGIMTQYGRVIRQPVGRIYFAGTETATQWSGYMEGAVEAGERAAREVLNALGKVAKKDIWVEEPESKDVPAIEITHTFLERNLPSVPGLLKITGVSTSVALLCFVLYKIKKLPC

Butyrylcholinesterase [5] = molecular target: T2, Butyrylcholinesterase; test: In vitro inhibitory concentration against Butyrylcholinesterase of horse serum; value ranges from 0.8-3.2
[6] = molecular target: T4, Amine oxidase [flavin-containing] B (Rattus norvegicus, UniProt P19643); test: In vitro inhibitory concentration against Monoamine oxidase B of rat brain homogenates; assay type: tissue-based
T4 sequence (P19643 whole entry): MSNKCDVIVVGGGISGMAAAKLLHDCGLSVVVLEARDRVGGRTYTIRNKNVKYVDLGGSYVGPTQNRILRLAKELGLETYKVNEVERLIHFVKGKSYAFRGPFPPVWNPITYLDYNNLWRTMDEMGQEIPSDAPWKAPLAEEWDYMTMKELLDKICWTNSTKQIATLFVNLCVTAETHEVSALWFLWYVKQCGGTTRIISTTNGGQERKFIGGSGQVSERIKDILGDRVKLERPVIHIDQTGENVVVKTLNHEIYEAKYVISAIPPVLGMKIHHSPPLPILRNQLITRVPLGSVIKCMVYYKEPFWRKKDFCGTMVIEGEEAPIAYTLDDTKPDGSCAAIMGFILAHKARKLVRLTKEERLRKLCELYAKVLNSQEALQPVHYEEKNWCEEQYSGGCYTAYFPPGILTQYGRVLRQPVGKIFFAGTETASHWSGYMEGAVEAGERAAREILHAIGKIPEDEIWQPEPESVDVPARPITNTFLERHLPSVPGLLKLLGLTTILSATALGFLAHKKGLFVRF

Acetylcholinesterase [7] = molecular target: T1, Acetylcholinesterase; test: In vitro inhibitory concentration against purified Acetylcholinesterase of human erythrocytes; value ranges from 11.9-128
Acetylcholinesterase [8] = molecular target: T1, Acetylcholinesterase; test: In vitro inhibitory concentration against purified Acetylcholinesterase of human erythrocytes; value ranges from […]-[…]
Butyrylcholinesterase [9] = molecular target: T2, Butyrylcholinesterase; test: In vitro inhibitory concentration against Butyrylcholinesterase of horse serum; value ranges from 0.85-1.96; summary of the method: as §1
[10] = molecular target: T3, Amine oxidase [flavin-containing] A; test: In vitro inhibitory concentration against Monoamine oxidase A of rat brain homogenates; value ranges from 0.72-0.97; assay type: tissue-based
Acetylcholinesterase [11] = molecular target: T1, Acetylcholinesterase
Butyrylcholinesterase [12] = molecular target: T2, Butyrylcholinesterase; test: In vitro inhibitory concentration against Butyrylcholinesterase of horse serum; value ranges from 0.016-0.021; summary of the method: as §1
[13] = molecular target: T4, Amine oxidase [flavin-containing] B; test: In vitro inhibitory concentration against Monoamine oxidase B of rat brain homogenates; value ranges from 90-260
[14] = molecular target: T3, Amine oxidase [flavin-containing] A; test: In vitro inhibitory concentration against Monoamine oxidase A of rat brain homogenates; value ranges from 290-920; assay type: tissue-based
[15] = molecular target: T3, Amine oxidase [flavin-containing] A; test: In vitro inhibitory concentration against Monoamine oxidase A of rat brain homogenates; value ranges from 260-420; assay type: tissue-based
[16] = molecular target: T4, Amine oxidase [flavin-containing] B; test: In vitro inhibitory concentration against Monoamine oxidase B of rat brain homogenates; value ranges from 590-900
Acetylcholinesterase [17] = molecular target: T1, Acetylcholinesterase; test: In vitro inhibitory concentration against purified Acetylcholinesterase of human erythrocytes; value ranges from 28.1-58.3
Acetylcholinesterase [18] = molecular target: T1, Acetylcholinesterase; remark: listed apart in the source
Butyrylcholinesterase [19] = molecular target: T2, Butyrylcholinesterase; test: In vitro inhibitory concentration against Butyrylcholinesterase of horse serum; value ranges from 4.9-11.2; summary of the method: as §1
Butyrylcholinesterase [20] = molecular target: T2, Butyrylcholinesterase; test: In vitro inhibitory concentration against Butyrylcholinesterase of horse serum; value ranges from 0.99-1.91; summary of the method: as §1
Acetylcholinesterase [21] = molecular target: T1, Acetylcholinesterase; test: In vitro inhibitory concentration against purified Acetylcholinesterase of human erythrocytes; value ranges from 1.28-3.30
[22] = molecular target: T3, Amine oxidase [flavin-containing] A; test: In vitro inhibitory concentration against Monoamine oxidase A of rat brain homogenates; value ranges from 7.6-12.5; assay type: tissue-based
Acetylcholinesterase [23] = molecular target: T1, Acetylcholinesterase; test: In vitro inhibitory concentration against purified Acetylcholinesterase of human erythrocytes; value ranges from 0.008-0.012
Butyrylcholinesterase [24] = molecular target: T2, Butyrylcholinesterase; test: In vitro inhibitory concentration against Butyrylcholinesterase of horse serum; value ranges from 0.009-0.024; summary of the method: as §1
Acetylcholinesterase [25] = molecular target: T1, Acetylcholinesterase; test: In vitro inhibitory concentration against purified Acetylcholinesterase of human erythrocytes; value ranges from 5.5-45.9
[26] = molecular target: T3, Amine oxidase [flavin-containing] A; test: In vitro inhibitory concentration against Monoamine oxidase A of rat brain homogenates; value ranges from 29-44; assay type: tissue-based
[27] = molecular target: T4, Amine oxidase [flavin-containing] B; test: In vitro inhibitory concentration against Monoamine oxidase B of rat brain homogenates; value ranges from 6-350
Acetylcholinesterase [28] = molecular target: T1, Acetylcholinesterase; test: In vitro inhibitory concentration against purified Acetylcholinesterase of human erythrocytes; value ranges from 0.49-0.58
Acetylcholinesterase [29] = molecular target: T1, Acetylcholinesterase; test: In vitro inhibitory concentration against purified Acetylcholinesterase of human erythrocytes; value ranges from 1.7-6.4
Butyrylcholinesterase [30] = molecular target: T2, Butyrylcholinesterase; test: In vitro inhibitory concentration against Butyrylcholinesterase of horse serum; value ranges from 2.1-4.1; summary of the method: as §1
[31] = Bimolecular rate constant for carbamoylation of ACHE; assay type: ADME
Summary of the method: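 Human erythrocyte AChE preincubated with inhibitor at 37 °C in 0.1 M phosphate buffer, pH 7.4, under Ellman conditions with 200 µM […]. Pseudo-first-order rate constants (k_obs) for progressive inhibition were obtained at 4-5 inhibitor concentrations. The apparent bimolecular carbamylation constant k_i was calculated from these.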

T1 sequence (P22303 whole entry): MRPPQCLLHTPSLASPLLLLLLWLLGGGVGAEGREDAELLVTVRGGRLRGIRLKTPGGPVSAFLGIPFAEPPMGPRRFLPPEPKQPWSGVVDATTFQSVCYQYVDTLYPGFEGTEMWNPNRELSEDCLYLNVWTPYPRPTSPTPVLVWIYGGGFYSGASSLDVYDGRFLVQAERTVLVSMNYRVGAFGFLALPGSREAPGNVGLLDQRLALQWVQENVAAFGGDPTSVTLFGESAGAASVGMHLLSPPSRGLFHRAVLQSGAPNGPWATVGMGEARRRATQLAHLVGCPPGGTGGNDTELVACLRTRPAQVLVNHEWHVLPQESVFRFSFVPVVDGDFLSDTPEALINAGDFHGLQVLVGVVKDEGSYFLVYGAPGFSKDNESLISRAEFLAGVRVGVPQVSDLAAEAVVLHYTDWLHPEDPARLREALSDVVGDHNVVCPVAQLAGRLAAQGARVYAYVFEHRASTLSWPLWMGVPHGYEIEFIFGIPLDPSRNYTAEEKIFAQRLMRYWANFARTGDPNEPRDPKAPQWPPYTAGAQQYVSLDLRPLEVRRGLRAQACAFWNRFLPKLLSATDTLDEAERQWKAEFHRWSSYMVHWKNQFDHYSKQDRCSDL

C#CCN(C)C1CCc2cccc(OC(=O)N(C)CCC)c21 (stereo not drawn)
IC50 (Acetylcholinesterase [1]): > 1000 µM

C#CCNC1CCc2cccc(OC(=O)N(C)CC)c21 (stereo not drawn)
IC50 (Acetylcholinesterase [2]): 525 µM | IC50 (Butyrylcholinesterase [3]): 0.31 µM

C#CCNC1CCc2ccc(OC(=O)N(C)CC)cc21 (stereo not drawn)
IC50 [4]: 250 µM | IC50 (Butyrylcholinesterase [5]): 1.5 µM | IC50 [6]: > 1000 µM | IC50 (Acetylcholinesterase [7]): 47 µM

CNC1CCc2ccc(OC(=O)N(C)C)cc21 (stereo not drawn)
IC50 (Acetylcholinesterase [8]): 1.07 µM | IC50 (Butyrylcholinesterase [9]): 0.95 µM

C#CCNC1CCc2c(OC(=O)N(C)CC)cccc21 (stereo not drawn)
IC50 [10]: 0.83 µM | IC50 (Acetylcholinesterase [11]): 2.15 µM | IC50 (Butyrylcholinesterase [12]): 0.019 µM | IC50 [13]: 150 µM

CCNC1CCc2ccc(OC(=O)N(C)C)cc21 (stereo not drawn)
IC50 [14]: 500 µM | IC50 (Acetylcholinesterase [8]): 24.5 µM

C#CCN(C)C1CCc2cccc(OC(=O)N(C)C)c21 (stereo not drawn)
IC50 [15]: 330 µM | IC50 [16]: 730 µM

CCN(C)C(=O)Oc1ccc2c(c1)C(NC)CC2 (stereo not drawn)
IC50 (Acetylcholinesterase [17]): 38.6 µM

C#CCN(C)C1CCc2ccc(OC(=O)N(C)CCC)cc21 (stereo not drawn)
IC50 (Acetylcholinesterase [1]): > 1000 µM

C#CCNC1CCc2ccc(OC(=O)N(C)c3ccc(OC)cc3)cc21 (stereo not drawn)
IC50 (Acetylcholinesterase [18]): 0.86 µM | IC50 (Butyrylcholinesterase [19]): 6.4 µM

C#CCNC1CCc2ccc(OC(=O)NCC)cc21 (stereo not drawn)
IC50 (Acetylcholinesterase [8]): 13.7 µM

C#CCNC1CCc2ccc(OC(=O)N(C)Cc3ccccc3)cc21 (stereo not drawn)
IC50 (Butyrylcholinesterase [20]): 1.26 µM | IC50 (Acetylcholinesterase [21]): 1.78 µM

C#CCN(C)C1CCc2ccc(OC(=O)N(C)CC)cc21 (stereo not drawn)
IC50 (Acetylcholinesterase [1]): > 1300 µM

C#CCNC1CCc2ccc(OC(=O)N(CC)C3CCCCC3)cc21 (stereo not drawn)
IC50 (Acetylcholinesterase [8]): 17.9 µM

CN(C)C(=O)Oc1cccc2c1CCC2N (stereo not drawn)
IC50 [6]: > 1000 µM | IC50 [22]: 9.8 µM | IC50 (Acetylcholinesterase [23]): 0.009 µM | IC50 (Butyrylcholinesterase [24]): 0.014 µM

C#CCN(C)C1CCc2ccc(OC(=O)N(C)C)cc21 (stereo not drawn)
IC50 (Acetylcholinesterase [25]): 12.9 µM | IC50 [26]: 36 µM | IC50 [27]: 47 µM

CCCCCCN(C)C(=O)Oc1ccc2c(c1)C(N)CC2 (stereo not drawn)
IC50 (Acetylcholinesterase [28]): 0.53 µM

C#CCNC1CCc2cccc(OC(=O)N(C)C)c21 (stereo not drawn)
IC50 (Acetylcholinesterase [29]): 2.5 µM | IC50 (Butyrylcholinesterase [30]): 2.8 µM

CNC1CCc2cccc(OC(=O)N(C)C)c21 (stereo not drawn)
IC50 (Acetylcholinesterase [8]): 0.51 µM

CCN(C)C(=O)Oc1cccc([C@H](C)N(C)C)c1 [RIVASTIGMINE]
Bimolecular carbamoylation rate constant (ki) [31]: 23.87 M⁻¹ s⁻¹
